Rows were chosen to be rich in hits. Some 2.6% of all compounds tested hit in one or more screens of this group.
TAAR1 antagonist = human TAAR1 antagonism | CHO RD-HGA16 TAAR1, Fluo-8 calcium fluorescence, antagonist | inhibition, % at 3 µM | 1.5% of 360,000 active;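 active = inhibition above a per-plate cutoff, the mean inhibition of test compounds on that plate plus 3 SD, cut at about 49% in these data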;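 note: 0% = DMSO plus EC80 beta-PEA response and 100% = DMSO alone without agonist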
Target sequence (Q96RJ0 whole entry, looked up): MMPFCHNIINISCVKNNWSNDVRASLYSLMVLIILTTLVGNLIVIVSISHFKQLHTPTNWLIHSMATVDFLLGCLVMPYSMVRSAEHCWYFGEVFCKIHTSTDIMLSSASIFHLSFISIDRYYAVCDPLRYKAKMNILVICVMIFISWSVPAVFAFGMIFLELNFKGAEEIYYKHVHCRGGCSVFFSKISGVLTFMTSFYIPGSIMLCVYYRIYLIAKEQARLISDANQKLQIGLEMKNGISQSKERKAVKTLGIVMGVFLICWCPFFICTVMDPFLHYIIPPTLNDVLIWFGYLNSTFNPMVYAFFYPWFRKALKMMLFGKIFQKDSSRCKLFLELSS
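Material: CHO RD-HGA16 cells bearing hTAAR1; compound dosing: one-point dosing, 3 µM nominal final; schedule: dye loading 75 min at 37 °C, then 30 min room temperature; measured by: calcium fluorescence with Fluo-8; control set: vehicle and agonist controls; replication: n of 1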
TAAR1 agonist = human TAAR1 agonism; Q96RJ0; CHO RD-HGA16 TAAR1, Fluo-8 calcium fluorescence; vehicle wells 0%, saturating PEA agonist 100%; AID 624467; activation, % at 3 µM; 0.99% of 360,000 active;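 active = activation above the mean activation of all test compounds in the run plus 3 SD, cut at about 38% in these data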
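Signal – calcium-sensitive Fluo-8 signal, excitation 470-495, emission 515-575 nm · System – RD-HGA16 (CHO) cells co-expressing Gα16 and hTAAR1 · Incubation – 17-24 h seeding, 75 min 37 °C dye, 30 min RT · Compound dosing – 3 µM single concentration · Repeats – no replicates (n 1)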
VLA-4 inh = inhibition in a human VLA-4 binding assay; inhibition, % (about 7 µM as worked out from the volumes in the protocol); 0.2% of 330,000 active; VLA-4 expressing cells, ligand binding flow cytometry; in the data active = inhibition above about 50%
Rce1 inh = yeast Ras-converting enzyme inhibition | Q03530 | yeast membranes, quenched prenylated peptide cleavage fluorescence | calls only | 0.27% of 290,000 active;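 active = fall in fluorescence gain of 50% or more versus controls, with final raw signal at or below 3038400; inconclusive = same 50% fall but final raw signal above 3038400; inactive = fall in fluorescence gain under 50%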;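 note: plate controls were neutral control wells for no effect and wells lacking membranes for full effect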
Platelet DG rel = modulates dense granule release in human platelets. 0.22% of 300,000 active. human platelet-rich plasma, SFLLRN dense granule ATP release, luminescence. AID 1663. inhibition, %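 (compounds screened at 7.5 µM in platelet-rich plasma)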;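 active = mean replicate score, as percent of positive control, at or above 50; inconclusive = mean below 50 but at least one replicate at or above 50; inactive = mean and every replicate below 50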
TAAR1 ag conf = human TAAR1 agonism, confirmed. shares compounds with TAAR1 agonist. CHO RD-HGA16 TAAR1, Fluo-8 calcium fluorescence; scaled: DMSO 0%, maximal phenethylamine 100%. activation, % at 3 µM. 82% of 2,400 active. AID 651783;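 active = activation above a cutoff set at the run's mean compound activation plus 3 SD, cut at about 39% in these data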
Ga16 nonsel ag = nonselective agonist in parental cells, TAAR1 agonist counter-screen. AID 651787. 50% of 2,400 active. activation, % at 3 µM. shares compounds with TAAR1 agonist. CHO-Ga16 parental, Fluo-8 calcium fluorescence; normalized to maximal ATP response, DMSO zero;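 active = activation above the run cutoff, the mean activation over all tested wells plus 3 SD, cut at about 12% in these data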;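 note: 0% = DMSO wells and 100% = maximal ATP response on the peak over basal ratio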
TAAR1 desensitize = counter-screen for human TAAR1 agonists: agonists that desensitize TAAR1; shares compounds with TAAR1 agonist; CHO RD-HGA16 hTAAR1, Fluo-8 calcium, beta-PEA response inhibition; inhibition, % at 3 µM; 46% of 2,400 active; AID 651951;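 active = inhibition above the run cutoff, the mean inhibition of all test compounds plus 3 SD, cut at about 49% in these data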;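 note: beta-PEA stimulus applied at its EC80; loss of beta-PEA calcium signal after compound pretreatment read as receptor desensitization; 0% = DMSO with beta-PEA at EC80 and 100% = DMSO alone without agonist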
Ga16 antag count = counter-screen for TAAR1 agonists: nonselective Ga16 antagonists; shares compounds with TAAR1 agonist; CHO-Ga16 ATP-induced calcium, Fluo-8 fluorescence; inhibition, % at 3 µM; 39% of 2,400 active; AID 651952;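 active = inhibition above the plate's mean compound inhibition plus 3 SD, computed per plate, cut at about 22% in these data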;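 note: 0% = EC80 ATP with DMSO and 100% = DMSO wells without ATP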
* marks the source's active call; other numbers are inactive results; i = inactive; ? = inconclusive; . = no result shown.

SMILES	TAAR1 antagonist	TAAR1 agonist	VLA-4 inh	Rce1 inh	Platelet DG rel	TAAR1 ag conf	Ga16 nonsel ag	TAAR1 desensitize	Ga16 antag count
Cc1cc(NS(=O)(=O)c2ccccc2)c(C)c(Cl)c1O	8	55*	8	i	-4	67*	26*	39	19
CON(C)C(=O)[C@H]1C[C@@H]2[C@H](C[C@@H](c3ccccc3)[C@H]1C)N(c1ccc(F)cc1)C(=O)N2CCCOc1ccccc1	3	0	.	.	.	.	.	.	.
Cc1cc(C(=O)COC(=O)c2ccc(NC(=O)CC#N)cc2)c(C)n1CCc1ccc(F)cc1	46	55*	0	.	.	82*	6	77*	30*
O=C(NCc1cccc(C(F)(F)F)c1)c1ccc2sc([C@@H]3O[C@H](CO)[C@H](O)[C@H](O)[C@H]3O)nc2c1	0	1	.	.	.	.	.	.	.
O=C(Nc1ccncc1)Nc1ccc(Cl)cc1	50*	65*	-4	i	1	91*	17*	84*	21
Cc1oc(-c2ccccc2Cl)nc1CS(=O)(=O)CC(=O)NCCc1ccccc1	50*	72*	-20	i	-1	85*	4	72*	6
O=C(NCCc1ccccc1)c1ccc(CS(=O)(=O)c2ccc(Br)cc2)o1	2	10	5	i	3	.	.	.	.
O=[N+]([O-])c1ccn(-c2nc(-c3ccccc3)cc(C(F)(F)F)n2)n1	-6	50*	0	i	-7	4	1	4	2
COc1cccc(CNC(=O)c2ccc(CS(=O)(=O)Cc3ccccc3C)o2)c1	-9	7	-4	i	-1	.	.	.	.
CCC(NC(=O)Cc1cccs1)c1ccccc1 (stereo not drawn)	-7	5	6	i	7	.	.	.	.
O=C(CCCc1ccccc1)Nc1cccc2c1CCCC2	71*	55*	3	i	4	6	5	9	18
O=C(O)/C=C/C(=O)NCCCc1ccccc1	34	74*	-3	i	-9	103*	2	78*	-2
CC(=O)Nc1ccc2c(c1)Cc1cc(N3C(=O)C=CC3=O)ccc1-2	52*	59*	.	.	.	34	29*	48	54*
COc1ccc(CCNC2=NCCS2)cc1	16	59*	-6	i	-7	62*	0	37	6
CC(C)(C)c1ccc(C(=O)NC(=O)COC(=O)c2ccc(Br)o2)cc1	-25	-1	7	.	.	.	.	.	.
Nc1nc(N)c(C=Nc2ccc(Br)cc2)c(Nc2ccc(Br)cc2)n1	-17	80*	11	i	-1	43*	19*	16	12
Cc1cc(C)c(S(=O)(=O)NCCc2ccccc2)c(C)c1	0	46*	0	i	11	52*	0	29	13
CCO[C@@H]1OC(C(=O)O)=C[C@H](c2cn(C(C)=O)c3ccccc23)[C@H]1CCCO	0	14	.	i	-3	.	.	.	.
CC(C)C(=O)Nc1ccc(NC(=O)c2cc3ccccc3o2)cc1	14	54*	6	i	-4	45*	21*	49*	28*
CC1Nc2ccc(C(=O)NC3CCCCC3)cc2NC1=O (stereo not drawn)	-3	1	4	.	-4	.	.	.	.

Screens deposited in PubChem by several laboratories.
